Results taken from PMC2692962 (Journal of molecular biology, 2009).

How the values were obtained:
[1] = biological target: T1, NS3h_1b(con1) HCV helicase (Hepatitis C virus genotype 1b, UniProt Q9WMX2); assay: Molecular beacon based helicase assay; format: biochemical; conditions: for DNA unwinding rate, times faster than ATP: 0.5 mM NTP, 2 mM MgCl2, 25 nM NS3h, 22 °C; for unwinding rate, % of that seen with ATP: 0.5 mM NTP analog, 2 mM MgCl2, initial rates; for Vmax, Michaelis-Menten / Km: data at or below 1 mM NTP; for Vmax, substrate inhibition model: global fit to equation (2); for Km: read-out: Km, Michaelis-Menten; for ability of divalent metal to support DNA unwinding: metal replacing Mg^2+
HCV helicase [2] = conditions: ref Locatelli et al.; cited from earlier work
[3] = biological target: T1, NS3h_1b(con1) HCV helicase; assay: Single-turnover MBHA; format: biochemical; conditions: for Afast / kfast / Aslow / kslow: 0.5 mM NTP
Outline: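 Enzyme (50 nM NS3h) and 10 nM 17 bp Cy5 beacon DNA substrate in 50 mM MOPS pH 6.5 with 4 mM MgCl2 were rapidly mixed 1:1 with 1.0 mM NTP plus 2 μM dT20 trap. Fluorescence gave substrate remaining, corrected against a substrate-free blank and pre-NTP signal. Product (5 nM minus remaining) was fit to a two-phase first-order equation. Three independent reactions were run.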

[4] = biological target: T1, NS3h_1b(con1) HCV helicase; assay: ATP hydrolysis assay; format: biochemical; conditions: for ATP hydrolysis in the absence of RNA: no nucleic acid, 100 nM NS3h, versus rate without added metal; for ATP hydrolysis in the absence of RNA / ATP hydrolysis in the presence of RNA: 2 mM ATP, 37 °C; for ATP hydrolysis in the presence of RNA: 0.1 mg/ml poly(U), 15 nM NS3h; for ATP hydrolyzed for each 25 bp duplex separated: MBHA conditions, 25 nM NS3h, 1.25 mM metal; for ATP hydrolyzed for each 25 bp duplex separated / rate of ATP hydrolysis: 1 mM ATP; for rate of ATP hydrolysis: in MBHA, 25 nM NS3h_1b(con1), 1.25 mM metal chloride, triplicate; for ATP hydrolyzed in the time needed to separate a single base pair: steady state unwinding versus ATP hydrolysis, only divalent cation present
[5] = biological target: T1, NS3h_1b(con1) HCV helicase; assay: mantADP; format: binding; conditions: FRET, metal replacing Mg^2+
HCV helicase [6] = conditions: ref Kyono et al.; cited from earlier work
full-length NS3 = conditions: ref Wardell et al.; cited from earlier work
[7] = 17 base pairs substrate, two-phase fit

T1 sequence (Q9WMX2 1192-1657): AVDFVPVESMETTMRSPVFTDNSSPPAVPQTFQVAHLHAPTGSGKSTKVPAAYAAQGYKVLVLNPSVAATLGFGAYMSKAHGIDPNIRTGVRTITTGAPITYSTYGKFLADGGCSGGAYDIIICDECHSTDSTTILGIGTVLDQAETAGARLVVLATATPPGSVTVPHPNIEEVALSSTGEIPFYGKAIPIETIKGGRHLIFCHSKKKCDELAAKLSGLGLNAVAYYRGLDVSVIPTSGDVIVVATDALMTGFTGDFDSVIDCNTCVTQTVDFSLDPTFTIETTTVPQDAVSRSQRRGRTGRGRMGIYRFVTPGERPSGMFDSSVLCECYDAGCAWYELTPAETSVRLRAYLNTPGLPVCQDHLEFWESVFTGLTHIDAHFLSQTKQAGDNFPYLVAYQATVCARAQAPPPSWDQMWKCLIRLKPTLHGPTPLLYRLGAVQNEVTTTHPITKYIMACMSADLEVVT

For `Nc1ncnc2c1ncn2[C@H]1CC[C@@H](CO[P@@](=O)(O)O[P@](=O)(O)OP(=O)(O)O)O1` [2′,3′-ddATP], the “DNA unwinding rate, times faster than ATP” value (from here on “DNA unwinding rate”) [1] was 2.7 fold.
With `Nc1ncnc2c1ncn2[C@@H]1O[C@H](COP(=O)(O)OP(=O)(O)OP(=O)(O)O)[C@@H](O)[C@H]1F` [2′-F-ATP] the “unwinding rate, % of that seen with ATP” value [1] was 145%.
For `CO[C@@H]1[C@H](O)[C@@H](COP(=O)(O)OP(=O)(O)OP(=O)(O)O)O[C@H]1n1cnc2c(N)ncnc21` [2′-O-methyl-ATP], the “unwinding rate, % of that seen with ATP” value [1] was 34%.
With `Nc1ncnc2c1ncn2[C@@H]1O[C@H](COP(=O)(O)OP(=O)(O)OP(=O)(O)O)[C@@H](O)[C@@H]1O` [2′-ara-ATP] the “unwinding rate, % of that seen with ATP” value [1] was “practically the same unwinding rates as ATP”.
In the case of `[N-]=[N+]=NC1C(O)C(COP(=O)(O)OP(=O)(O)OP(=O)(O)O)OC1n1cnc2c(N)ncnc21` (stereo not shown) [2′-azido-ATP], the “unwinding rate, % of that seen with ATP” value [1] is reported as 61%.
With `Nc1ncnc2c1ncn2[C@@H]1O[C@H](COP(=O)(O)OP(=O)(O)OP(=O)(O)O)C[C@H]1O` [3′-dATP] the “DNA unwinding rate” value [1] was 3 fold.
For `Nc1ncnc2c1ncn2[C@@H]1O[C@H](COP(=O)(O)OP(=O)(O)OP(=O)(O)O)[C@@H](O)[C@H]1O` [ATP], the “Vmax, Michaelis-Menten” value ([1]; 0.25 mM free Mg^2+) was 0.79 nM/min, the Vmax ([1]; equation (3), ATP and GTP both present) was 1.6 nM/min and the “Vmax, substrate inhibition model” value ([1]; 0.25 mM free Mg^2+) was 10 nM/min. For the same compound, the Ki ([1]; read-out: Ki (ATP), equation (3), ATP and GTP both present) was 0.69 mM, the Km ([1]; 0.25 mM free Mg^2+) was 70 µM and the “unwinding, times better than dATP” value (HCV helicase [2]) was 100 times. It also gave an Afast ([3]; 17 base pairs substrate) of 3.1 ± 0.02 nM, a kfast ([3]; 17 base pairs substrate) of 8.4 ± 0.1 min⁻¹ and an Aslow [3, 7] of 0.70 ± 0.04 nM. For the same compound, the kslow [3, 7] was 0.28 ± 0.05 min⁻¹, the Afast ([3]; 30 base pairs substrate) was 1.8 ± 0.03 nM and the Aslow ([3]; 30 base pairs substrate) was 1.2 ± 0.03 nM. It also gave a kfast ([3]; 30 base pairs substrate) of 3.1 ± 0.1 min⁻¹ and a kslow ([3]; 30 base pairs substrate) of 0.46 ± 0.03 min⁻¹.
With `[Ca+2]` [Ca^2+] the “ability of divalent metal to support DNA unwinding” value (“ability of divalent metal” for short) ([1]; data not shown) was “did not support” and the “ATP hydrolysis in the absence of RNA” value [4] was “inhibited the rate of hydrolysis”.
In the case of `[Co+2]` [Co^2+], the “ability of divalent metal” value ([1]; data not shown) is reported as “did not support”, the “ATP hydrolysis in the presence of RNA” value [4] is reported as “supported hydrolysis” and the “ATP hydrolysis in the absence of RNA” value [4] is reported as “inhibited the rate of hydrolysis”.
In the case of `Nc1nc2c(ncn2[C@@H]2O[C@H](COP(=O)(O)OP(=O)(O)OP(=O)(O)O)[C@@H](O)[C@H]2O)c(=O)[nH]1` [GTP], the “Vmax, Michaelis-Menten” value ([1]; 0.25 mM free Mg^2+) is reported as 0.05 nM/min, the “Kii (GTP)” value ([1]; equation (3), GTP as non-competitive inhibitor of ATP fueled unwinding) is reported as 0.65 mM and the “Vmax, substrate inhibition model” value ([1]; 0.25 mM free Mg^2+) is reported as 0.41 nM/min. The Km ([1]; 0.25 mM free Mg^2+) was 410 µM, the “reaction amplitude, times less than in ATP fueled reactions” value ([3]; 17 base pair substrate) was 7 times and the Afast ([3]; 17 base pairs substrate) was 0.42 ± 0.03 nM. It also gave a kfast ([3]; 17 base pairs substrate) of 8.3 ± 1.9 min⁻¹, an Afast ([3]; 30 base pairs substrate) of 0.58 ± 0.08 nM and an Aslow ([3]; 30 base pairs substrate) of 0.11 ± 0.05 nM. It also gave a kfast ([3]; 30 base pairs substrate) of 0.61 ± 0.06 min⁻¹ and a kslow ([3]; 30 base pairs substrate) of 0.62 ± 0.08 min⁻¹.
With `Nc1ncnc2c1ncn2[C@@H]1O[C@H](COP(=O)([O-])OP(=O)([O-])OP(=O)(O)O)[C@@H](O)[C@H]1O.[Mg+2]` [Mg(ATP)^2−] the “maximal steady state unwinding rate” value ([1]; 25 nM NS3h) was 0.8 nM/min, the “Vmax for unwinding, times faster than Mg(GTP)^2−” value ([1]; Michaelis-Menten fit, data up to 1 mM Mg(NTP)^2−, 0.25 mM free Mg^2+) was 15 times and the kcat of unwinding ([1]; calculated from maximal steady state rate at 25 nM NS3h, assumes monomer) was 0.000533 s⁻¹.
In the case of `[Cl-].[Cl-].[Mg+2]` [Mg^2+, MgCl2], the “ATP hydrolysis in the presence of RNA” value [4] is reported as “supported hydrolysis”, the “ATP hydrolyzed for each 25 bp duplex separated” value [4] is reported as “about 1,000 ATP” and the “rate of ATP hydrolysis” value [4] is reported as 629 ± 5.4 nM/min. For the same compound, the “ATP hydrolysis in the absence of RNA” value [4] was “enhanced hydrolysis” and the “ATP hydrolyzed in the time needed to separate a single base pair” value [4] was “about 40 ATP”.
In the case of `Nc1ncnc2c1ncn2C1OC(COP(=O)([O-])OP(=O)([O-])OP(=O)([O-])[O-])C(O)C1O.[Mn+2]` (stereo not shown) [Mn(ATP)^2−], the “hydrolysis by the open form, times slower than Mg(ATP)^2−” value ([4]; enzyme not bound to RNA) is reported as “at least 100 times”.
In the case of `[Cl][Mn][Cl]` [Mn^2+, MnCl2], the “MBHA substrate unwound, times faster than with Mg^2+” value ([1]; 25 nM NS3h_1b(con1), 1 mM ATP, 1.25 mM MgCl2 or MnCl2) is reported as “about 14 times”, the “ability of divalent metal” value ([1]; data not shown) is reported as “could fuel unwinding” and the “formation of enzyme-metal-NTP complex” value [5] is reported as “formed an enzyme-metal-NTP complex”. The “ATP hydrolysis in the presence of RNA” value [4] was “supported hydrolysis”, the “ATP hydrolyzed for each 25 bp duplex separated” value [4] was “about 75 ATP” and the “rate of ATP hydrolysis” value [4] was 605 ± 4 nM/min. For the same compound, the “ATP hydrolysis in the absence of RNA” value [4] was “inhibited the rate of hydrolysis” and the “ATP hydrolyzed in the time needed to separate a single base pair” value [4] was 3 ATP.
Work on `[Cl-].[Na+]` [NaCl] yielded an IC50 ([1]; read-out: IC50, inhibition of NS3h catalyzed DNA unwinding, MBHA, data not shown) of 15 mM.
For `O=c1[nH]c(=O)c2ncn([C@@H]3O[C@H](COP(=O)(O)OP(=O)(O)OP(=O)(O)O)[C@@H](O)[C@H]3O)c2[nH]1` [XTP, Xanthosine triphosphate], the “unwinding rate, % of that seen with ATP” value [1] was 7%.
For `[Cl-].[Cl-].[Zn+2]` [Zn^2+, ZnCl2], the “ability of divalent metal” value ([1]; data not shown) was “did not support”, the “formation of enzyme-metal-NTP complex” value [5] was “formed an enzyme-metal-NTP complex” and the “ATP hydrolysis in the presence of RNA” value [4] was “supported hydrolysis”. The “ATP hydrolysis in the absence of RNA” value [4] was “inhibited the rate of hydrolysis”.
In the case of `Nc1ncnc2c1ncn2[C@H]1C[C@H](O)[C@@H](COP(=O)(O)OP(=O)(O)OP(=O)(O)O)O1` [dATP], the “use of dATP compared with ATP for unwinding” value (HCV helicase [6]) is given as “used equally well” and the “unwinding relative to that observed with ATP” value (full-length NS3) is given as 60%.
For `Cc1cn([C@H]2C[C@H](O)[C@@H](COP(=O)(O)OP(=O)(O)OP(=O)(O)O)O2)c(=O)[nH]c1=O` [dTTP], the “DNA unwinding rate” value [1] was “about 3 fold”, the “Vmax, Michaelis-Menten” value ([1]; 0.25 mM free Mg^2+) was 5.3 nM/min and the “Vmax, substrate inhibition model” value ([1]; 0.25 mM free Mg^2+) was 50 nM/min. The Km ([1]; 0.25 mM free Mg^2+) was 300 µM, the Afast ([3]; 17 base pairs substrate) was 3.4 ± 0.4 nM and the kfast ([3]; 17 base pairs substrate) was 9.1 ± 0.4 min⁻¹. It also gave an Aslow [3, 7] of 0.48 ± 0.03 nM, a kslow [3, 7] of 0.28 ± 0.06 min⁻¹ and an Afast ([3]; 30 base pairs substrate) of 2.6 ± 0.03 nM. For the same compound, the Aslow ([3]; 30 base pairs substrate) was 0.66 ± 0.02 nM, the kfast ([3]; 30 base pairs substrate) was 4.8 ± 0.3 min⁻¹ and the kslow ([3]; 30 base pairs substrate) was 0.50 ± 0.02 min⁻¹.
